Results reported in ChEMBL document CHEMBL1151705, “Novel azalides derived from 16-membered macrolides. Part II: Isolation of the linear 9-formylcarboxylic acid and its sequential macrocyclization with an amino alcohol or an azidoamine” (2008).
Converted amounts (≈) assume the structure as drawn.

How the values were obtained:
Assay type in all cases: functional
Moraxella catarrhalis [1] = assay: Antimicrobial activity against drug-susceptible Moraxella catarrhalis 2 after 20 hrs by agar dilution method; settings: Moraxella catarrhalis, 20 h; read-out: MIC
Summary of the method: (§1)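 Streptococci, H. influenzae and M. catarrhalis were precultured on blood agar plates. Suspensions of about 10⁶ CFU/ml were inoculated onto sensitivity disk agar supplemented with 5% horse blood and incubated at 37 °C for 20 h. MIC was read as the lowest drug concentration with no visible growth.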

Staphylococcus aureus [2] = assay: Antimicrobial activity against Staphylococcus aureus 5 expressing inducible ermB after 20 hrs by agar dilution method; settings: Staphylococcus aureus, 20 h; read-out: MIC
Summary of the method: (§2)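 Agar dilution MIC. S. aureus seed culture was grown in sensitivity test broth. Cell suspension (about 10⁶ CFU/ml) was inoculated onto sensitivity disk agar with 5% horse blood and incubated at 37 °C for 20 h. MIC was the lowest drug concentration that prevented visible growth.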

Streptococcus pyogenes [3] = assay: Antimicrobial activity against Streptococcus pyogenes 2 constitutively expressing ermB after 20 hrs by agar dilution method; summary of the method: as §1
Moraxella catarrhalis [4] = assay: Antimicrobial activity against drug-susceptible Moraxella catarrhalis 1 after 20 hrs by agar dilution method; summary of the method: as §1
Streptococcus pneumoniae [5] = assay: Antimicrobial activity against Streptococcus pneumoniae 5 constitutively expressing ermB/mefA after 20 hrs by agar dilution method; settings: Streptococcus pneumoniae, 20 h; read-out: MIC; summary of the method: as §1
Staphylococcus aureus [6] = assay: Antimicrobial activity against drug-susceptible Staphylococcus aureus 3 after 20 hrs by agar dilution method; settings: Staphylococcus aureus, 20 h; read-out: MIC; summary of the method: as §2
Haemophilus influenzae [7] = assay: Antimicrobial activity against drug-susceptible Haemophilus influenzae 4 after 20 hrs by agar dilution method; settings: Haemophilus influenzae, 20 h; read-out: MIC; summary of the method: as §1
Haemophilus influenzae [8] = assay: Antimicrobial activity against drug-susceptible Haemophilus influenzae 2 after 20 hrs by agar dilution method; settings: Haemophilus influenzae, 20 h; read-out: MIC; summary of the method: as §1
Haemophilus influenzae [9] = assay: Antimicrobial activity against drug-susceptible Haemophilus influenzae 3 after 20 hrs by agar dilution method; settings: Haemophilus influenzae, 20 h; read-out: MIC; summary of the method: as §1
Streptococcus pneumoniae [10] = assay: Antimicrobial activity against drug-susceptible Streptococcus pneumoniae DP1 Type1 after 20 hrs by agar dilution method; settings: Streptococcus pneumoniae, 20 h; read-out: MIC; summary of the method: as §1
Staphylococcus aureus [11] = assay: Antimicrobial activity against drug-susceptible Staphylococcus aureus 2 after 20 hrs by agar dilution method; settings: Staphylococcus aureus, 20 h; read-out: MIC; summary of the method: as §2
Streptococcus pneumoniae [12] = assay: Antimicrobial activity against Streptococcus pneumoniae 8 expressing inducible ermB after 20 hrs by agar dilution method; summary of the method: as §1
Streptococcus pyogenes [13] = assay: Antimicrobial activity against drug-susceptible Streptococcus pyogenes 1 after 20 hrs by agar dilution method; settings: Streptococcus pyogenes, 20 h; read-out: MIC; summary of the method: as §1
Staphylococcus aureus [14] = assay: Antimicrobial activity against drug-susceptible Staphylococcus aureus 209P JC-1 after 20 hrs by agar dilution method; settings: Staphylococcus aureus, 209P, 20 h; read-out: MIC; summary of the method: as §2
Streptococcus pneumoniae [15] = assay: Antimicrobial activity against Streptococcus pneumoniae 9 expressing mefA after 20 hrs by agar dilution method; settings: Streptococcus pneumoniae, 20 h; read-out: MIC; summary of the method: as §1
Haemophilus influenzae [16] = assay: Antimicrobial activity against drug-susceptible Haemophilus influenzae 1 after 20 hrs by agar dilution method; settings: Haemophilus influenzae, 20 h; read-out: MIC; summary of the method: as §1
Streptococcus pneumoniae [17] = assay: Antimicrobial activity against drug-susceptible Streptococcus pneumoniae 3 after 20 hrs by agar dilution method; settings: Streptococcus pneumoniae, 20 h; read-out: MIC; summary of the method: as §1
Staphylococcus aureus [18] = assay: Antimicrobial activity against Staphylococcus aureus 6 expressing inducible ermB after 20 hrs by agar dilution method; summary of the method: as §2
Staphylococcus aureus [19] = assay: Antimicrobial activity against Staphylococcus aureus 4 constitutively expressing ermA after 20 hrs by agar dilution method; summary of the method: as §2
Streptococcus pyogenes [20] = assay: Antimicrobial activity against Streptococcus pyogenes 3 expressing mefA after 20 hrs by agar dilution method; settings: Streptococcus pyogenes, 20 h; read-out: MIC; summary of the method: as §1
Streptococcus pneumoniae [21] = assay: Antimicrobial activity against Streptococcus pneumoniae 6 constitutively expressing ermB after 20 hrs by agar dilution method; settings: Streptococcus pneumoniae, 20 h; read-out: MIC; summary of the method: as §1
Streptococcus pneumoniae [22] = assay: Antimicrobial activity against drug-susceptible Streptococcus pneumoniae 2 after 20 hrs by agar dilution method; settings: Streptococcus pneumoniae, 20 h; read-out: MIC; summary of the method: as §1
Streptococcus pneumoniae [23] = assay: Antimicrobial activity against Streptococcus pneumoniae 10 expressing mefA after 20 hrs by agar dilution method; settings: Streptococcus pneumoniae, 20 h; read-out: MIC; summary of the method: as §1
Streptococcus pneumoniae [24] = assay: Antimicrobial activity against Streptococcus pneumoniae 7 expressing inducible ermB after 20 hrs by agar dilution method; settings: Streptococcus pneumoniae, 20 h; read-out: MIC; summary of the method: as §1
Streptococcus pneumoniae [25] = assay: Antimicrobial activity against Streptococcus pneumoniae 4 constitutively expressing ermB after 20 hrs by agar dilution method; settings: Streptococcus pneumoniae, 20 h; read-out: MIC; summary of the method: as §1

Row | Structure (SMILES) | MIC (Moraxella catarrhalis [1]) [µg/mL] | MIC (Staphylococcus aureus [2]) [µg/mL] | MIC (Streptococcus pyogenes [3]) [µg/mL] | MIC (Streptococcus pneumoniae [5]) [µg/mL] | MIC (Staphylococcus aureus [6]) [µg/mL] | MIC (Haemophilus influenzae [7]) [µg/mL] | MIC (Haemophilus influenzae [8]) [µg/mL] | MIC (Haemophilus influenzae [9]) [µg/mL] | MIC (Streptococcus pneumoniae [10]) [µg/mL] | MIC (Staphylococcus aureus [11]) [µg/mL] | MIC (Streptococcus pyogenes [13]) [µg/mL] | MIC (Staphylococcus aureus [14]) [µg/mL] | MIC (Streptococcus pneumoniae [15]) [µg/mL] | MIC (Haemophilus influenzae [16]) [µg/mL] | MIC (Streptococcus pneumoniae [17]) [µg/mL] | MIC (Staphylococcus aureus [18]) [µg/mL] | MIC (Staphylococcus aureus [19]) [µg/mL] | MIC (Streptococcus pyogenes [20]) [µg/mL] | MIC (Streptococcus pneumoniae [21]) [µg/mL] | MIC (Streptococcus pneumoniae [22]) [µg/mL] | other results
1 | CCOC(=O)[C@H]1[C@H](C)O[C@@H](O[C@H]2[C@H](N(C)C)[C@@H](O)[C@H](O[C@H]3[C@@H](CC=O)C[C@@H](C)[C@@H](O)CN(C)CCC[C@H](C/C=C/c4ccnc5ccccc45)OC(=O)C[C@@H](OC(=O)CC)[C@@H]3OC)O[C@@H]2C)C[C@@]1(C)O | 1 (≈ 1.01 µM) | 0.25 (≈ 0.253 µM) | > 128 | > 128 | 0.25 (≈ 0.253 µM) | 8 (≈ 8.11 µM) | 2 (≈ 2.03 µM) | 8 (≈ 8.11 µM) | 0.03 (≈ 0.0304 µM) | 1 (≈ 1.01 µM) | 0.13 (≈ 0.132 µM) | 0.25 (≈ 0.253 µM) | 0.06 (≈ 0.0608 µM) | 32 (≈ 32.4 µM) | 0.015 (≈ 0.0152 µM) | 0.5 (≈ 0.507 µM) | > 128 | 0.5 (≈ 0.507 µM) | > 128 | 0.06 (≈ 0.0608 µM) | MIC (Moraxella catarrhalis [4]; Moraxella catarrhalis, 20 h, read-out: MIC): 1 µg/mL (≈ 1.01 µM); MIC (Streptococcus pneumoniae [12]; Streptococcus pneumoniae, 20 h, read-out: MIC): 4 µg/mL (≈ 4.06 µM); MIC (Streptococcus pneumoniae [23]): 0.06 µg/mL (≈ 0.0608 µM); MIC (Streptococcus pneumoniae [24]): 8 µg/mL (≈ 8.11 µM); MIC (Streptococcus pneumoniae [25]): > 128 µg/mL
2 | CCOC(=O)[C@H]1[C@H](C)O[C@@H](O[C@H]2[C@H](N(C)C)[C@@H](O)[C@H](O[C@H]3[C@@H](CC=O)C[C@@H](C)[C@@H](O)CN(C)CCC(CCCc4cnc5ccccc5c4)NC(=O)C[C@@H](OC(=O)CC)[C@@H]3OC)O[C@@H]2C)C[C@@]1(C)O (mixture of isomers) | 2 | 0.5 | > 128 | > 128 | 0.25 | 16 | 1 | 8 | 0.03 | 1 | 0.13 | 0.5 | 0.06 | 32 | 0.06 | 0.5 | > 128 | 0.5 | > 128 | 0.06 | MIC (Moraxella catarrhalis [4]): 2 µg/mL; MIC (Streptococcus pneumoniae [12]): 64 µg/mL; MIC (Streptococcus pneumoniae [23]): 0.06 µg/mL; MIC (Streptococcus pneumoniae [24]): 16 µg/mL; MIC (Streptococcus pneumoniae [25]): > 128 µg/mL
